# Source: PubChem BioAssay (several laboratories)
# SENP1 FRET inh – inhibitors of human SENP1 SUMO protease catalytic domain; recombinant SENP1 catalytic domain, CyPet-SUMO1-YPet FRET cleavage; inhibition, % at 10 µM; actives 0.21% (n = 360,000); AID 624204;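 active = inhibition at least 30% at 10 µM, raw YFP signal under a set limit, fluorescence ratio 0.5 to 1.5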;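 note: 0% = enzyme with DMSO and 100% = no enzyme wells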
# Target sequence (Q9P0U3 419-644 limits assumed): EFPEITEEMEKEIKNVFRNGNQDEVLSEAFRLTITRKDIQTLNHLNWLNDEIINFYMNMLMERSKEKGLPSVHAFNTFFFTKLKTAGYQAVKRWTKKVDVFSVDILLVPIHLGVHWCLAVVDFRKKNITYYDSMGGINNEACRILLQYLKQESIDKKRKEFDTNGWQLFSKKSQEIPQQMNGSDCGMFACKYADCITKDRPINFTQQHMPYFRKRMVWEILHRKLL
#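 Test system: human SENP1 catalytic domain; medium: Tris pH 8 buffer plus EDTA, NaCl, BME, BSA, NP40, catalase; incubation: 50 min reaction at room temperature; technique: FRET, CFP and YFP emission; controls: no-enzyme low control and enzyme-plus-DMSO high control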
# SENP7 inh – inhibitors of human SENP7 protease | inhibition, % at 5 µM | actives 1.5% (n = 330,000) | recombinant SENP7, Z-RLRGG-aminoluciferin luminescence, 40 min | Q9BQF6 | AID 434973;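 active = inhibition above about 50% at the single test dose, limit read from the data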;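 note: plate controls were DMSO with enzyme for no effect and no enzyme buffer wells for full effect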
# SENP8 block-1 – blocks the human protease SENP8; Q96LD8; purified SENP8, Z-RLRGG-aminoluciferin cleavage, luminescence; inhibition, % at 10 µM; actives 1.2% (n = 330,000); AID 2540; in the data active = inhibition above about 50%
# SENP8 block-2 – blocks human SENP8 cleavage of Nedd8 substrate; inhibition, % at 20 µM; Q96LD8; actives 0.64% (n = 360,000); recombinant SENP8, Nedd8 substrate fluorescence; in the data active = inhibition mostly above about 40%, no sharp cut-off; inactive = mostly below about 27%
# SENP6 inh – inhibitors of human SENP6 protease | Recombinant SENP6 catalytic domain, aminoluciferin luminescence | actives 1.8% (n = 330,000) | inhibition, % at 10 µM | Q9GZR1;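 active = inhibition above about 50% at the single tested dose, limit read from the data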;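 note: plate controls were DMSO wells with enzyme for no effect and DMSO wells lacking enzyme for full effect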
# Platelet DG rel – platelet dense granule release activity; inhibition, %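 (compounds screened at 7.5 µM in platelet-rich plasma)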; actives 0.22% (n = 300,000); human platelet-rich plasma, SFLLRN dense granule ATP release, luminescence;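 active = mean replicate score, as percent of positive control, at or above 50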
# SENP8 conf – confirmation of human SENP8 protease inhibitors; actives 40% (n = 6,200); AID 488912; Recombinant SENP8, Z-RLRGG-aminoluciferin luminescence, 60 min; inhibition, % at 12.5 µM; shares compounds with SENP7 inh;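 active = mean inhibition across replicates above about 50%, limit read from the data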
# SENP6 confirm – human SENP6 inhibition, confirmed; shares compounds with SENP7 inh; recombinant SENP6, Z-RLRGG-aminoluciferin luminescence; inhibition, % at 12.5 µM; actives 58% (n = 6,200); AID 488915
# SENP7 conf – confirmation of human SENP7 protease inhibitors. shares compounds with SENP7 inh. recombinant SENP7, Z-RLRGG-aminoluciferin luminescence, 40 min. inhibition, % at 12.5 µM. actives 69% (n = 6,200). AID 488917
# Casp3 SENP sel – selectivity test for SENP inhibitors: human caspase-3 inhibition | AID 488918 | inhibition, % at 12.5 µM | purified caspase-3, Z-DEVD-aminoluciferin luminescence, 60 min | actives 60% (n = 6,200) | shares compounds with SENP7 inh;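 active = mean inhibition above about 50%, limit read from the data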;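 note: plate controls were enzyme with DMSO for no effect and wells without caspase-3 for full effect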
# Target sequence (P42574 28-227 limits assumed): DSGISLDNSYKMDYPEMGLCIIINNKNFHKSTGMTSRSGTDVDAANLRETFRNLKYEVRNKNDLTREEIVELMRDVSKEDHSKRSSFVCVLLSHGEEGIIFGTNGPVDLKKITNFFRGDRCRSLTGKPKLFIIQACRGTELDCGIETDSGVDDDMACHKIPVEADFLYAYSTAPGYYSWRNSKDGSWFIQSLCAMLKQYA
# Luc interf – luminescence interference (SENP counter-screen); AID 488919; inhibition, % at 12.5 µM; actives 39% (n = 6,200); Pre-incubated SENP8/Z-RLRGG-aminoluciferin, luciferase luminescence interference; shares compounds with SENP7 inh;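 active = mean inhibition above about 50% when retested at one dose, limit read from the data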;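 note: plate controls were DMSO wells with completed reaction for no effect and substrate without enzyme for full effect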
# * = called active by the depositor; nt = no result given. Shown are actives, neighbours in structure and some others; about 2.6% of the full set was active somewhere.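 Rule for the calls, unless noted: active = mean inhibition above about 50% in the one-dose retest (limit read from the data); inactive = the rest.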
SMILES,SENP1 FRET inh,SENP7 inh,SENP8 block-1,SENP8 block-2,SENP6 inh,Platelet DG rel,SENP8 conf,SENP6 confirm,SENP7 conf,Casp3 SENP sel,Luc interf
COC(=O)c1sc(NC(=S)NC(=O)c2ccccc2)nc1C,-1,12,8,18,37,-4,nt,nt,nt,nt,nt
COc1ccc(C(=O)Nc2cc(-c3ccc(C)cc3)no2)cc1,0,1,-4,12,-16,0,nt,nt,nt,nt,nt
CN(C(=O)CSc1ccc(S(=O)(=O)N2CCCCC2)cn1)c1ccccc1,0,-7,1,4,-5,nt,nt,nt,nt,nt,nt
COc1ccc(N=Cc2nc(-c3ccccc3)oc2OC(=O)c2ccccc2)cc1,-36,56*,11,4,54*,-2,9,7,8,62*,5
Cc1ccc(NC(=O)CN(C)C(=O)COC(=O)CNS(=O)(=O)c2ccc(Br)cc2Cl)cc1,3,-5,-2,8,-2,20,nt,nt,nt,nt,nt
COc1ccc(CCn2nc(C)c([N+](=O)[O-])c2C)cc1,2,59*,30,1,71*,-10,57*,53*,82*,79*,62*
CC1CCc2c(sc(NC(=O)c3ccco3)c2C(=O)O)C1 (stereo not given),1,5,62*,-107,78*,1,78*,72*,88*,66*,65*
CC(C)Cc1nnc(NC(=O)CSc2nc(O)c(Cc3ccccc3)c(=O)[nH]2)s1,0,-11,-5,5,1,3,nt,nt,nt,nt,nt
Cc1cccc(NC(=O)c2ccc(N3CCCCC3)c([N+](=O)[O-])c2)n1,4,73*,48,15,76*,11,nt,nt,nt,nt,nt
CC(C)C[C@H](NC(=O)N1CCn2c1nc1ccccc12)C(=O)N1CCCCC1,-1,-4,-8,11,2,9,nt,nt,nt,nt,nt
Cc1nnc(-c2ccccc2)o1,1,-7,9,4,-10,-1,nt,nt,nt,nt,nt
O=C(NC(=S)Nc1cc([N+](=O)[O-])ccc1O)c1ccc2c(c1)OCO2,3,81*,89*,21,90*,12,93*,94*,97*,87*,77*
CCC(=O)Nc1cccc(-c2ccc(N3CCC(C)CC3)nn2)c1,4,59*,49,-44,69*,-9,21,56*,84*,73*,-12
Cc1cc(C)cc(NC(=S)N=Nc2c(O)n(C)c3ccc(S(=O)(=O)N4CCOCC4)cc23)c1,3,2,6,-1,-22,-1,nt,nt,nt,nt,nt
COc1ccc(C(=O)Nc2ccc(N3CCCCC3)cc2)cc1Br,1,68*,-9,17,8,-15,-5,0,8,8,4
C/C(=N\NC(=O)c1ccc(Br)cc1)c1ccccc1,0,36,38,20,70*,16,24,55*,36,48,21
Cc1ccc(S(=O)(=O)CCSc2cccc(C(=O)Nc3ccccc3C(=O)O)c2)cc1,0,-2,65*,8,88*,0,-20,76*,92*,60*,85*
O=C(Nc1cccc(C(=O)O)c1)Nc1ccccc1Cl,1,97*,93*,-3,95*,10,98*,98*,103*,96*,75*
Cc1cccc(C(=O)O/N=C(\N)c2ccc(Br)cc2)c1,3,25,8,-5,38,-2,nt,nt,nt,nt,nt
COc1ccc2c(c1)Cc1sc(NC(=O)c3cccs3)nc1-2,-7,94*,96*,15,92*,15,67*,75*,99*,77*,29
Cc1noc(C(=O)NC2CCCCC2)c1Cl,2,3,2,10,-15,9,nt,nt,nt,nt,nt
O=C(NN1C(=O)C2C3C=CC(C3)[C@H]2C1=O)c1cccnc1 (stereo not given in full),1,-8,-10,5,-7,-8,nt,nt,nt,nt,nt
O=C1c2ccc(-c3ccc(Cl)c(C(F)(F)F)c3)cc2S(=O)(=O)c2cccc(C(=O)N3CCN(c4ccc(Cl)cn4)CC3)c21,8,-6,-10,-44,-13,nt,nt,nt,nt,nt,nt
CN(C(=O)COC(=O)Cc1c(F)cccc1Cl)c1c(N)n(Cc2ccccc2)c(=O)[nH]c1=O,0,7,-2,8,-9,nt,nt,nt,nt,nt,nt
COc1cccc(C(=O)/C=C/Nc2ccc(S(=O)(=O)Nc3ncccn3)cc2)c1,-60,35,21,-386,63*,4,4,5,-2,20,-5
SMILES,SENP1 FRET inh,SENP7 inh,SENP8 block-1,SENP8 block-2,SENP6 inh,Platelet DG rel,SENP8 conf,SENP6 confirm,SENP7 conf,Casp3 SENP sel,Luc interf
CC12CCC(c3c1nc1ccccc1[n+]3[O-])C2(C)C (stereo not given),0,2,-1,10,1,1,nt,nt,nt,nt,nt
O=C(O)c1cccc(Nc2ncnc3c2cnn3-c2ccccc2)c1,2,90*,90*,-43,97*,6,95*,95*,101*,50,92*
Cc1cc(C)nc(SCc2ccc(Br)cc2)n1,2,60*,-13,0,-23,4,-22,-12,3,0,2
CC1(C(=O)NS(=O)(=O)c2cccc(Cl)c2)CCN1C(=O)CC1CCCC1 (stereo not given),0,nt,nt,6,nt,nt,nt,nt,nt,nt,nt
COc1ccc(N/C=C/C(=O)c2ccc3c(c2)OCO3)cc1OC,-12,-19,12,-4,35,15,nt,nt,nt,nt,nt
O=C(OCc1ccc(Cl)c(Cl)c1)c1ccccn1,0,69*,51*,8,80*,-1,71*,69*,90*,71*,73*
CCN(CC)c1ccc(Nc2nc(-c3cccnc3)cs2)cc1,4,11,57*,16,62*,17,56*,52*,88*,47,22
CN(c1ccc(C(=O)Nc2ccc3c(c2)OCO3)cc1)S(C)(=O)=O,3,79*,55*,29,82*,83*,42,42,74*,73*,48
Nc1ccc2nc(-c3cccnc3)[nH]c2c1,-2,9,0,-161,18,2,nt,nt,nt,nt,nt
O=C(Nc1cccc(Cl)c1)c1ccc(OC(=S)N2CCOCC2)cc1,-1,79*,3,10,33,5,21,10,78*,47,1
